Published values pooled from the literature.
Compare with care: the assays were run in different laboratories.
Target: Protein kinase C theta type (PRKCQ, Homo sapiens, UniProt Q04759)

| SMILES | read-out | action | technique | concentration | quantity | result |
| --- | --- | --- | --- | --- | --- | --- |
| CNCc1ccc(-c2cc(-c3nc(-c4ccc(S(=O)(=O)C(C)C)cc4)cnc3N)on2)cc1 | enzyme activity | inhibitor | – | 0.4 µM | inhibition | 0% |
| CNCc1ccccc1-c1csc([C@H](C)Nc2nc(C)nc3cc(OC)c(OC)cc23)c1 | cell-free assay | – | competition with immobilised ligand | 1 µM | remaining binding | 100% |
| Cc1ccc(NC(=O)c2ccc(C)c(C(F)(F)F)c2)cc1C#Cc1nn(C2CCC(O)CC2)c2ncnc(N)c12 (stereo not drawn) | cell-free assay | – | – | 10 µM | remaining signal | 103% |
| CN(C)C1CCN(CC#Cc2nn(C3CCCC3)c3nc(NCc4ccccc4)ncc23)C1 (stereo not drawn) | enzyme activity | inhibitor | FRET | 0.1 µM | inhibition | -1% |
| CC/C(=N\NC(=O)NCc1cccc(O)c1)c1ccc(O)c(C)c1O | enzyme activity | inhibitor | – | 0.1 µM | inhibition | 12.2% |
| Nc1ncnc2occ(-c3ccc(NC(=O)Nc4cc(C(F)(F)F)ccc4F)cc3)c12 | cell-free assay | – | – | 20 µM | remaining signal | 13% |
| Cc1sc(C(=O)NC2COC2)cc1-n1cc(NC(=O)Nc2c(F)cccc2Cl)cn1 | enzyme activity | inhibitor | – | 10 µM | remaining activity | 96.9% |
| COc1cc2c(Nc3ccc(Br)cc3F)ncnc2cc1OCC1CCN(C)CC1 | cell-free assay | – | – | 0.5 µM | remaining signal | 100% |
| CCS(=O)(=O)c1cc2cc(C[C@@](O)(CC(C)(C)c3ccc(F)cc3C(N)=O)C(F)(F)F)[nH]c2cn1 | cell-free assay | – | competition with immobilised ligand | 1 µM | remaining binding | 97% |
| CC(C)c1ccc(NC(=O)c2cccs2)c(-c2nc3ccccc3[nH]c2=O)c1 | enzyme activity | inhibitor | – | 1 µM | activity vs control | 83% |
| COc1cccc(CNC(=O)c2nc3scc(COCc4ccc(C(=O)O)cc4)c3c(=O)[nH]2)c1 | cell-free assay | – | competition with immobilised ligand | 1 µM | remaining binding | 100% |
| Cn1cnc(Br)c1C1=CN(c2ncnc3[nH]cnc23)CCS1 | enzyme activity | inhibitor | radiometric | 50 nM | inhibition | 64.1% |
| O=C(O)c1cc(-c2ccc(C3CCNCC3)cc2)c2ccc(-c3ccc(C(F)(F)F)cc3)cc2c1 | cell-free assay | – | competition with immobilised ligand | 1 µM | remaining binding | 100% |
| CN1CC(Oc2cnc(C#N)cc2-c2ccn3nc(NC(=O)C4CC4)cc3c2)C1 | enzyme activity | inhibitor | – | 1 µM | inhibition | -2% |
| O=C(Nc1cnn(-c2csc(C(=O)NC3COC3)c2)c1)Nc1ccccc1Cl | enzyme activity | inhibitor | – | 5 µM | remaining activity | 114% |
| Cc1c[nH]c2nccc(Oc3c(F)cc(Nc4cc(Cl)nc(N)n4)cc3F)c12 | cell-free assay | – | competition with immobilised ligand | 0.1 µM | remaining binding | 66% |
| Cc1ccc(C(=O)NCc2ccsc2)cc1C#Cc1cn(C(C)C)c2ncnc(N)c12 | enzyme activity | inhibitor | – | 1 µM | activity vs control | 105% |
| O=C(NCCCC1CCCCC1)c1ccc(CNC(=O)c2cnn(-c3ccccc3)c2C(F)(F)F)cc1 | cell-free assay | – | competition with immobilised ligand | 0.1 µM | remaining binding | 100% |
| CCN(CC)CCNC(=O)c1c(C)[nH]c(/C=C2\C(=O)Nc3ccc(F)cc32)c1C | enzyme activity | inhibitor | – | 10 µM | inhibition | 11% |
| CC(C)(C)c1nc2c(s1)c1nc(N)ncc1c1ccc(NS(=O)(=O)c3c(F)cccc3F)c(F)c12 | enzyme activity | inhibitor | radiometric | 1 µM | remaining activity | 115% |
| C=CC(=O)Nc1cc(Nc2nccc(Nc3cc(Cl)c(F)cc3C(C)(C)O)n2)c(OC)cc1N1CC[C@@H](N(C)C)C1 | enzyme activity | inhibitor | – | 1 µM | inhibition | 17% |
| CS(=O)(=O)c1cc(C2(NC(=O)c3cncc4c3cnn4-c3ccc(F)cc3)CC2)ccn1 | cell-free assay | – | competition with immobilised ligand | 1 µM | remaining binding | 99% |
| C[C@@H](N)[C@H]1CC[C@H](C(=O)Nc2ccncc2)CC1 | enzyme activity | inhibitor | TR-FRET | 10 µM | inhibition | 82.7% |
| CNC(=O)c1cc(Oc2ccc(NC(=O)Nc3ccc(Cl)c(C(F)(F)F)c3)cc2)ccn1 | enzyme activity | inhibitor | – | 10 µM | inhibition | -12% |
| O=C1Nc2ccc(Cl)cc2C1=Cc1cc(Cl)c(O)c(Cl)c1 | cell-free assay | – | – | 0.5 µM | remaining signal | 105% |
| Cn1nc(C(F)(F)F)cc1-c1cnc(N2CCc3cc(S(=O)(=O)Nc4c(F)cc(Cl)cc4F)cc(N4CCCC4=O)c32)nc1 | cell-free assay | – | competition with immobilised ligand | 1 µM | remaining binding | 100% |
| N#CCCc1ccc2c(c1)-c1[nH]c3ccc([N+](=O)[O-])cc3c1CC(=O)N2 | cell-free assay | – | – | 0.5 µM | remaining signal | 111% |
| COc1cc2ncnc(Nc3ccc(Oc4ccccc4)cc3C)c2cc1OC | enzyme activity | inhibitor | – | 1 µM | inhibition | 2% |
| CS(=O)(=O)CCNCc1ccc(-c2ccc3ncnc(Nc4ccc(OCc5cccc(F)c5)c(Cl)c4)c3c2)o1 | cell-free assay | – | – | 0.5 µM | remaining signal | 72.4% |
| CCCS(=O)(=O)Nc1ccc(F)c(C(=O)c2c[nH]c3ncc(-c4ccc(Cl)cc4)cc23)c1F | enzyme activity | inhibitor | – | 1 µM | inhibition | < 10% |
